Measurements taken from ChEMBL document CHEMBL3779892, “Increasing the binding affinity of VEGFR-2 inhibitors by extending their hydrophobic interaction with the active site: Design, synthesis and biological evaluation of 1-substituted-4-(4-methoxybenzyl)phthalazine derivatives” (Eur J Med Chem, 2016).

What was measured:
Format in all cases: functional
NCI-H23 = assay: Growth inhibition of human NCI-H23 cells at 10 uM after 48 hrs by sulforhodamine B assay; details: NCI-H23, 48 h, read-out: GI
Procedure, shortened: (§1)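 Run at NCI on the 60-line panel. Cells grown in RPMI 1640 with 5% FBS and 2 mM L-glutamine, plated at 5000–40,000 cells/well by doubling time, and held 24 h at 37 °C before dosing. Drug (DMSO stock) given at a single final 10 µM in triplicate wells for 48 h. Adherent cells fixed with cold TCA (10% final), suspension cells with 16% TCA. SRB stain read at 515 nm. Percent growth from Tz, C and Ti.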

[1] = Growth inhibition of human SF268 cells at 10 uM after 48 hrs by sulforhodamine B assay; details: SF-268, 48 h, read-out: GI; procedure, shortened: as §1
A498 = assay: Growth inhibition of human A498 cells at 10 uM after 48 hrs by sulforhodamine B assay; details: A498, 48 h, read-out: GI; procedure, shortened: as §1
[2] = Growth inhibition of human RPMI8226 cells at 10 uM after 48 hrs by sulforhodamine B assay; details: RPMI-8226, 48 h, read-out: GI; procedure, shortened: as §1
[3] = Growth inhibition of human SNB75 cells at 10 uM after 48 hrs by sulforhodamine B assay; details: SNB-75, 48 h, read-out: GI; procedure, shortened: as §1
K562 = assay: Growth inhibition of human K562 cells at 10 uM after 48 hrs by sulforhodamine B assay; details: K562, 48 h, read-out: GI; procedure, shortened: as §1
SK-MEL-5 = assay: Growth inhibition of human SK-MEL-5 cells at 10 uM after 48 hrs by sulforhodamine B assay; details: SK-MEL-5, 48 h, read-out: GI; procedure, shortened: as §1
U-251 = assay: Growth inhibition of human U251 cells at 10 uM after 48 hrs by sulforhodamine B assay; details: U-251, 48 h, read-out: GI
Procedure, shortened: (§2)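 NCI-60 panel, adherent cells grown in RPMI 1640 with 5% FBS and 2 mM L-glutamine, plated at 5000–40,000 cells/well and preincubated 24 h at 37 °C, 5% CO2. 10 µM final compound from DMSO stock, triplicate wells, 48 h. Fixed with cold TCA (10% final, 60 min, 4 °C) and stained with 0.4% SRB. Absorbance read at 515 nm; growth calculated against time-zero and control wells.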

[4] = Growth inhibition of human SF295 cells at 10 uM after 48 hrs by sulforhodamine B assay; details: SF-295, 48 h, read-out: GI; procedure, shortened: as §1
[5] = Growth inhibition of human COLO205 cells at 10 uM after 48 hrs by sulforhodamine B assay; details: COLO 205, 48 h, read-out: GI; procedure, shortened: as §1
HT-29 = assay: Growth inhibition of human HT-29 cells at 10 uM after 48 hrs by sulforhodamine B assay; details: HT-29, 48 h, read-out: GI; procedure, shortened: as §1
MCF7 = assay: Growth inhibition of human MCF7 cells at 10 uM after 48 hrs by sulforhodamine B assay; details: MCF7, 48 h, read-out: GI; procedure, shortened: as §1
[6] = Growth inhibition of human SNB19 cells at 10 uM after 48 hrs by sulforhodamine B assay; details: SNB-19, 48 h, read-out: GI; procedure, shortened: as §1
[7] = Growth inhibition of human OVCAR3 cells at 10 uM after 48 hrs by sulforhodamine B assay; details: OVCAR-3, 48 h, read-out: GI; procedure, shortened: as §1
[8] = Growth inhibition of human NCI-ADR-RES cells at 10 uM after 48 hrs by sulforhodamine B assay; details: read-out: GI; procedure, shortened: as §1
[9] = Growth inhibition of human OVCAR5 cells at 10 uM after 48 hrs by sulforhodamine B assay; details: OVCAR-5, 48 h, read-out: GI; procedure, shortened: as §1
ACHN = assay: Growth inhibition of human ACHN cells at 10 uM after 48 hrs by sulforhodamine B assay; details: read-out: GI; procedure, shortened: as §1
[10] = Growth inhibition of human OVCAR8 cells at 10 uM after 48 hrs by sulforhodamine B assay; details: OVCAR-8, 48 h, read-out: GI; procedure, shortened: as §1
MDA-MB-231 = assay: Growth inhibition of human MDA-MB-231 cells at 10 uM after 48 hrs by sulforhodamine B assay; details: MDA-MB-231, 48 h, read-out: GI; procedure, shortened: as §1
NCI-H460 = assay: Growth inhibition of human NCI-H460 cells at 10 uM after 48 hrs by sulforhodamine B assay; details: NCI-H460, 48 h, read-out: GI; procedure, shortened: as §1
[11] = Growth inhibition of human OVCAR4 cells at 10 uM after 48 hrs by sulforhodamine B assay; details: OVCAR-4, 48 h, read-out: GI; procedure, shortened: as §1
T47D = assay: Growth inhibition of human T47D cells at 10 uM after 48 hrs by sulforhodamine B assay; details: read-out: GI; procedure, shortened: as §2
[12] = Growth inhibition of human HCT15 cells at 10 uM after 48 hrs by sulforhodamine B assay; details: HCT-15, 48 h, read-out: GI; procedure, shortened: as §1
[13] = Growth inhibition of human BT549 cells at 10 uM after 48 hrs by sulforhodamine B assay; details: BT-549, 48 h, read-out: GI; procedure, shortened: as §1
KM12 = assay: Growth inhibition of human KM12 cells at 10 uM after 48 hrs by sulforhodamine B assay; details: KM12, 48 h, read-out: GI; procedure, shortened: as §1
NCI-H522 = assay: Growth inhibition of human NCI-H522 cells at 10 uM after 48 hrs by sulforhodamine B assay; details: NCI-H522, 48 h, read-out: GI; procedure, shortened: as §1
[14] = Growth inhibition of human UO31 cells at 10 uM after 48 hrs by sulforhodamine B assay; details: UO-31, 48 h, read-out: GI; procedure, shortened: as §2
[15] = Growth inhibition of human IGROV1 cells at 10 uM after 48 hrs by sulforhodamine B assay; details: IGROV-1, 48 h, read-out: GI; procedure, shortened: as §1
[16] = Growth inhibition of human LOXIMVI cells at 10 uM after 48 hrs by sulforhodamine B assay; details: LOX IMVI, read-out: GI; procedure, shortened: as §1
786-0 = assay: Growth inhibition of human 786-0 cells at 10 uM after 48 hrs by sulforhodamine B assay; details: 786-0, 48 h, read-out: GI; procedure, shortened: as §1
Malme-3M = assay: Growth inhibition of human MALME-3M cells at 10 uM after 48 hrs by sulforhodamine B assay; details: read-out: GI; procedure, shortened: as §1
MDA-MB-468 = assay: Growth inhibition of human MDA-MB-468 cells at 10 uM after 48 hrs by sulforhodamine B assay; details: MDA-MB-468, 48 h, read-out: GI; procedure, shortened: as §1
[17] = Growth inhibition of human DU145 cells at 10 uM after 48 hrs by sulforhodamine B assay; details: DU-145, 48 h, read-out: GI; procedure, shortened: as §1
[18] = Growth inhibition of human HOP92 cells at 10 uM after 48 hrs by sulforhodamine B assay; details: HOP-92, 48 h, read-out: GI; procedure, shortened: as §1
NCI-H226 = assay: Growth inhibition of human NCI-H226 cells at 10 uM after 48 hrs by sulforhodamine B assay; details: NCI-H226, 48 h, read-out: GI; procedure, shortened: as §1
NCI-H322M = assay: Growth inhibition of human NCI-H322M cells at 10 uM after 48 hrs by sulforhodamine B assay; details: read-out: GI; procedure, shortened: as §1

| SMILES | inhibition of growth at 10 µM (NCI-H23) [%] | inhibition of growth at 10 µM [1] [%] | inhibition of growth at 10 µM (A498) [%] | inhibition of growth at 10 µM [2] [%] | inhibition of growth at 10 µM [3] [%] | inhibition of growth at 10 µM (K562) [%] | inhibition of growth at 10 µM (SK-MEL-5) [%] | inhibition of growth at 10 µM (U-251) [%] | inhibition of growth at 10 µM [4] [%] | inhibition of growth at 10 µM [5] [%] | inhibition of growth at 10 µM (HT-29) [%] | inhibition of growth at 10 µM (MCF7) [%] | inhibition of growth at 10 µM [6] [%] | inhibition of growth at 10 µM [7] [%] | inhibition of growth at 10 µM [8] [%] | inhibition of growth at 10 µM [9] [%] | inhibition of growth at 10 µM (ACHN) [%] | inhibition of growth at 10 µM [10] [%] | inhibition of growth at 10 µM (MDA-MB-231) [%] | inhibition of growth at 10 µM (NCI-H460) [%] | other results |
| --- | --- | --- | --- | --- | --- | --- | --- | --- | --- | --- | --- | --- | --- | --- | --- | --- | --- | --- | --- | --- | --- |
| COc1ccc(Cc2nnc(Nc3ccc(NC(=O)Nc4ccc(OC)cc4)cc3)c3ccccc23)cc1 | < 30 | < 30 | < 30 | 91 | 50 | < 30 | < 30 | 49 | 81 | < 30 | 34 | 30 | < 30 | < 30 | < 30 | < 30 | 32 | < 30 | 46 | < 30 | inhibition of growth at 10 µM [11]: < 30%; inhibition of growth at 10 µM (T47D): 42%; inhibition of growth at 10 µM [12]: 39%; inhibition of growth at 10 µM [13]: 31%; inhibition of growth at 10 µM (KM12): 39%; inhibition of growth at 10 µM (NCI-H522): 36%; inhibition of growth at 10 µM [14]: < 30%; inhibition of growth at 10 µM [15]: < 30%; inhibition of growth at 10 µM [16]: < 30%; inhibition of growth at 10 µM (786-0): 63%; inhibition of growth at 10 µM (Malme-3M): 31%; inhibition of growth at 10 µM (MDA-MB-468): < 30%; inhibition of growth at 10 µM [17]: < 30%; inhibition of growth at 10 µM [18]: < 30%; inhibition of growth at 10 µM (NCI-H226): < 30%; inhibition of growth at 10 µM (NCI-H322M): < 30% |
| COc1ccc(Cc2nnc(Nc3ccc(NC(=O)Nc4cccc(OC)c4)cc3)c3ccccc23)cc1 | < 30 | < 30 | < 30 | 43 | < 30 | < 30 | < 30 | 32 | < 30 | < 30 | < 30 | < 30 | < 30 | < 30 | < 30 | < 30 | < 30 | < 30 | < 30 | < 30 | inhibition of growth at 10 µM [11]: < 30%; inhibition of growth at 10 µM (T47D): < 30%; inhibition of growth at 10 µM [12]: < 30%; inhibition of growth at 10 µM [13]: < 30%; inhibition of growth at 10 µM (KM12): < 30%; inhibition of growth at 10 µM (NCI-H522): < 30%; inhibition of growth at 10 µM [14]: < 30%; inhibition of growth at 10 µM [15]: < 30%; inhibition of growth at 10 µM [16]: < 30%; inhibition of growth at 10 µM (786-0): 42%; inhibition of growth at 10 µM (Malme-3M): < 30%; inhibition of growth at 10 µM (MDA-MB-468): < 30%; inhibition of growth at 10 µM [17]: < 30%; inhibition of growth at 10 µM [18]: < 30%; inhibition of growth at 10 µM (NCI-H226): < 30%; inhibition of growth at 10 µM (NCI-H322M): < 30% |
| COc1ccc(Cc2nnc(Nc3ccc(NC(=O)Nc4ccc(Cl)c(C(F)(F)F)c4)cc3)c3ccccc23)cc1 | < 30 | < 30 | < 30 | 66 | 50 | 43 | 36 | 51 | 50 | 30 | 61 | 46 | 45 | 78 | 67 | 30 | 50 | 66 | 41 | 36 | inhibition of growth at 10 µM [11]: 60%; inhibition of growth at 10 µM (T47D): 47%; inhibition of growth at 10 µM [12]: 40%; inhibition of growth at 10 µM [13]: < 30%; inhibition of growth at 10 µM (KM12): 51%; inhibition of growth at 10 µM (NCI-H522): 68%; inhibition of growth at 10 µM [14]: < 30%; inhibition of growth at 10 µM [15]: 53%; inhibition of growth at 10 µM [16]: 32%; inhibition of growth at 10 µM (786-0): 62%; inhibition of growth at 10 µM (Malme-3M): < 30%; inhibition of growth at 10 µM (MDA-MB-468): 37%; inhibition of growth at 10 µM [17]: < 30%; inhibition of growth at 10 µM [18]: < 30%; inhibition of growth at 10 µM (NCI-H226): < 30%; inhibition of growth at 10 µM (NCI-H322M): 30% |
